Laboratory results reported in article PMC2880883 (Biochemical pharmacology, 2010).
“Also recorded” adds a separate entry of the source. Read-outs that look alike come from different tables or passages of the source. Each block holds one molecule with its values, some of them ahead of it.

Tests used:
[1] = test system: A3AR-transfected HL-1 cells; experiment: LDH assay, protection from H2O2-induced cell death, hA3AR-transfected cells; format: cell-based, mouse; details: for Protection against H2O2-induced cytotoxicity in A3AR-transfected HL-1 cells: 750 μM H2O2; for IC50: HL-1, read-out: Protection from cell death induced by H2O2, transfected cells, IC50; for EC50: read-out: Protection of A3 AR-transfected cells against H2O2, EC50 (lactate dehydrogenase release)
[2] = test system: non-transfected HL-1 cells; experiment: LDH assay, protection from H2O2-induced cell death, untransfected cells; details: for Protection against H2O2-induced cytotoxicity in non-transfected HL-1 cells: 750 μM H2O2, LDH assay
[3] = molecular target: T1, hA1AR (Homo sapiens, UniProt P30542); experiment: cAMP assay, inhibition of forskolin-stimulated cAMP, CHO cells; format: cell-based
T1 sequence (P30542 1-326): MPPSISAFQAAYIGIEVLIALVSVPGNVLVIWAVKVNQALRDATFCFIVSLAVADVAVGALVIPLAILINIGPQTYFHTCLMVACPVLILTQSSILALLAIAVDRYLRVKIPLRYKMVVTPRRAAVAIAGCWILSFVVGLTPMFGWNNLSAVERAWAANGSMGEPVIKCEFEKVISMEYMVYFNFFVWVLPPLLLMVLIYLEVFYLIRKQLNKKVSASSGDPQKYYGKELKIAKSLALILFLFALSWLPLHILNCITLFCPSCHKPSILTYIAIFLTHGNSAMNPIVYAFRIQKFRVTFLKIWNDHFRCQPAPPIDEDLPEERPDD
In short: (§1)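 Stably transfected CHO cells (A1, A2A or A3AR) were seeded overnight at 37 °C, then given DMEM with 50 mM HEPES, 10 μM rolipram, 3 U/ml adenosine deaminase and rising test compound, for 30 min at 37 °C. For A1/A3, 10 μM forskolin was added for 15 min more; A2A plates were incubated 45 min. Cells were lysed in 0.1 M HCl; cAMP by immunoassay at 405 nm.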

[4] = molecular target: T2, hA2AAR (Homo sapiens, UniProt P29274); experiment: cAMP assay, stimulation of cAMP, CHO cells; format: cell-based
In short: as §1

[5] = molecular target: T3, hA3AR (Homo sapiens, UniProt P0DMS8); experiment: cAMP assay, inhibition of forskolin-stimulated cAMP, CHO cells; format: cell-based
T3 sequence (P0DMS8 1-318): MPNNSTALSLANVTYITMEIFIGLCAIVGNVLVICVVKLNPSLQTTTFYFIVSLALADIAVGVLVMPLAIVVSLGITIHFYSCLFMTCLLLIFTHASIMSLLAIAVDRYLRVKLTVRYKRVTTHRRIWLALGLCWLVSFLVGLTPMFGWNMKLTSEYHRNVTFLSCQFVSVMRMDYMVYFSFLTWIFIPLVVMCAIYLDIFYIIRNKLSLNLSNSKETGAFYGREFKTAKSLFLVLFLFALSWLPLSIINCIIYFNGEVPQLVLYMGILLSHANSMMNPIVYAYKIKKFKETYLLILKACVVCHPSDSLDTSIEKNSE
In short: as §1

[6] = molecular target: T1, hA1AR; details: read-out: Binding, Ki, A1; [3H]CCPA; previously reported; cited from earlier work
[7] = molecular target: T2, hA2AAR; details: read-out: Binding, Ki, A2A; [3H]CGS21680; previously reported; cited from earlier work
[8] = molecular target: T3, hA3AR; details: read-out: Binding, Ki, A3; [125I]AB-MECA; previously reported; cited from earlier work
[9] = test system: A3AR-transfected HL-1 cells; experiment: Luminescent caspase 3/7 assay of H2O2-induced apoptosis; format: cell-based, mouse; details: dendrimer 10 μM 1 h before 400 μM H2O2, 3 h
In short: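 HL-1 cells transfected with hA3AR were seeded at 30,000 cells/well and incubated overnight at 37 °C, then switched to DMEM with Ca/Mg. Dendrimer (10 μM) was added 1 h before H2O2 (400 μM) and kept throughout, with 3 h at 37 °C. An equal volume of Caspase-Glo 3/7 reagent was added for 90 min at room temperature before reading luminescence. Three independent experiments in triplicate, mean ± SD.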

[10] = molecular target: T1, hA1AR; experiment: Radioligand membrane binding, [3H]CCPA, stably transfected CHO cells; details: read-out: Binding, Ki app, A1, dendrimer concentration, mean ± SEM, n = 3
[11] = molecular target: T2, hA2AAR; experiment: Radioligand membrane binding, [3H]CGS21680, stably transfected HEK cells; details: read-out: Binding, Ki app, A2A, dendrimer concentration, mean ± SEM, n = 3
[12] = molecular target: T3, hA3AR; experiment: Radioligand membrane binding, [125I]AB-MECA, stably transfected CHO cells

T2 sequence (P29274 whole entry): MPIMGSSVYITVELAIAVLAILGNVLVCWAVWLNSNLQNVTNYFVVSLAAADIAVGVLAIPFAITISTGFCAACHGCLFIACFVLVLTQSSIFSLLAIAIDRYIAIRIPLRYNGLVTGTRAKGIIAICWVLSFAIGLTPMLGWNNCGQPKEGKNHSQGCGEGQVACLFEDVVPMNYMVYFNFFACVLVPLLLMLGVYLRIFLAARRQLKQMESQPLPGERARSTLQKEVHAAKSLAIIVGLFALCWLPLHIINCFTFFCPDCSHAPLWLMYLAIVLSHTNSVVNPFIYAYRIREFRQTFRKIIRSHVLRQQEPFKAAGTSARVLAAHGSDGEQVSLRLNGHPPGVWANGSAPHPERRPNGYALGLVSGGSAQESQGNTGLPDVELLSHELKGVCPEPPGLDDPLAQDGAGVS

Molecule: CNC(=O)[C@H]1O[C@@H](n2cnc3c(NCc4cccc(I)c4)nc(Cl)nc32)[C@H](O)[C@@H]1O [Cl-IB-MECA, 2-chloro-N^6-(3-iodobenzyl)-5′-N-methylcarboxamidoadenosine]
Protection against H2O2-induced cytotoxicity in A3AR-transfected HL-1 cells ([1]; LDH assay): revealed protection | IC50 ([1]; Mus musculus): 7900 ± 2300 nM | Protection against H2O2-induced cytotoxicity in non-transfected HL-1 cells [2]: neither IB-MECA nor Cl-IB-MECA gave protection

Molecule: CCNC(=O)[C@H]1O[C@@H](n2cnc3c(N)nc(NCCc4ccc(CCC(=O)O)cc4)nc32)[C@H](O)[C@@H]1O [CGS21680, 2-[p-(2-carboxyethyl)phenylethyl-amino]-5′-N-ethylcarboxamidoadenosine]
Protection against H2O2-induced cytotoxicity in non-transfected HL-1 cells [2]: protected; also recorded: protective | IC50 ([2]; Mus musculus, HL-1, read-out: Protection from cell death induced by H2O2, untransfected cells, IC50): 7100 ± 2400 nM

Agonist efficacy in cAMP assay, A1AR (inhibition) [3]: potent full agonist | Agonist efficacy in cAMP assay, A2AAR (stimulation) [4]: potent full agonist | Agonist efficacy in cAMP assay, A3AR (inhibition) [5]: potent full agonist
Molecule: N-(2-Aminoethyl)-ADAC [compound 4]
Ki [6]: 43 ± 5 nM | Ki [7]: 300 ± 20 nM | Ki [8]: 9.5 ± 2 nM

Molecule: CCOC(=O)C1=C(C)NC(c2ccccc2)=C(C(=O)OCc2ccccc2)C1C#Cc1ccccc1 (stereo not drawn) [MRS1191]
Effect of A3 antagonist on protection afforded by IB-MECA from H2O2-induced cell death ([1]; MRS1191 10 μM 1 h before IB-MECA 30 μM, 750 μM H2O2, 4 h, transfected HL-1 cells): prevented the protection

Activity in assay of A3AR-mediated cAMP inhibition at 10 μM ([5]; 10 μM): inactive
Molecule: PAMAMG5.5-1(AF488-ED) [compound 7]
Effect on H2O2-induced apoptosis (caspase 3/7 luminescence) [9]: did not significantly decrease; also recorded: not by 7

Ki [10]: 140 ± 65 nM | Ki [11]: 80 ± 17 nM | Ki ([12]; read-out: Binding, Ki app, A3, [125I]AB-MECA, dendrimer concentration, mean ± SEM, n = 3): 15 ± 4 nM | Selectivity for the A3AR in binding ([12]; versus A1 and A2AARs): only slightly selective
Molecule: PAMAMG5.5-1(AF488-ED)-60(N-(2-aminoethyl)-ADAC) [compound 8]
Selectivity in assay of adenylate cyclase inhibition / AR activation ([5]; versus A1 and A2AARs): nonselective; also recorded: nonselectively | Protection against H2O2-induced cytotoxicity in A3AR-transfected HL-1 cells ([1]; LDH assay): highly potent | IC50 value less than those of monomeric A3AR agonists IB-MECA and Cl-IB-MECA ([1]; A3AR-transfected HL-1 cells, LDH assay): 100- to 200 fold | Effect on H2O2-induced apoptosis (caspase 3/7 luminescence) [9]: significantly decreased; also recorded: significant protection | Protection against H2O2-induced cytotoxicity in non-transfected HL-1 cells [2]: did not show cytoprotection

Molecule: CCNC(=O)[C@H]1O[C@@H](n2cnc3c(N)ncnc32)[C@H](O)[C@@H]1O [NECA, 5′-N-ethylcarboxamidoadenosine]
EC50 ([1]; 750 μM H2O2, 4 h): 3900 nM | Protection against H2O2-induced cytotoxicity in non-transfected HL-1 cells [2]: protected; also recorded: protective

Molecule: OC[C@H]1O[C@@H](n2cnc3c(NC4CCCC4)nc(Cl)nc32)[C@H](O)[C@@H]1O [CCPA, 2-Chloro-N^6-cyclopentyladenosine]
Protection against H2O2-induced cytotoxicity in non-transfected HL-1 cells [2]: did not protect

Molecule: CNC(=O)[C@H]1O[C@@H](n2cnc3c(NCc4cccc(I)c4)ncnc32)[C@H](O)[C@@H]1O [IB-MECA, N^6-(3-iodobenzyl)-5′-N-methylcarboxamidoadenosine]
Protection against H2O2-induced cytotoxicity in A3AR-transfected HL-1 cells ([1]; LDH assay): revealed protection | EC50 ([1]; Mus musculus, HL-1, 4 h): 3800 nM | IC50 ([1]; Mus musculus): 3800 ± 1400 nM | Protection against H2O2-induced cytotoxicity in non-transfected HL-1 cells [2]: neither IB-MECA nor Cl-IB-MECA gave protection
